Assay results: ChEMBL document CHEMBL1145471, “Small molecule regulators of autophagy identified by an image-based high-throughput screen” (Proc Natl Acad Sci U S A, 2007)
Where a SMILES comes first, the peptide text is derived from it. [ ]: non-standard residue; d: D form. Nle = CCCC[C@H](N)C(=O)O

What was measured:
Assay type in all cases: functional
H4 [1] = test: Decrease in FYVE-RFP+ vesicle intensity per cell in human H4 cells after 4 hrs relative to control; design: concentration or dose not given beside the values
Method in brief: (§1)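 H4 cells stably expressing FYVE-RFP (H4-FYVE), grown in DMEM with 10% FBS, penicillin/streptomycin and 2 mM L-glutamine at 37°C, 5% CO2, seeded in 96-well plates and exposed to compound. Fixed in 4% paraformaldehyde, nuclei stained with 3 μg/ml DAPI, FYVE-RFP+ vesicles quantified by high-throughput fluorescence microscopy against DMSO control. Triplicate wells, mean ± SD.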

H4 [2] = test: Decrease in FYVE-RFP+ vesicle intensity per cell in human H4 cells after 2 hrs relative to control; design: concentration or dose not given beside the values; method in brief: as §1
H4 [3] = test: Increase in long-lived protein degradation in human H4 cells after 2 hrs relative to control; design: concentration or dose not given beside the values
H4 [4] = test: Increase in light chain 3-GFP+ autophagosome vesicle intensity per cell in human H4 cells at 7.3 uM after 24 hrs by high throughput fluorescence microscopy relative to control
Method in brief: (§2)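 H4 cells stably expressing LC3-GFP, seeded in 96-well plates and exposed to compound for 24 h; fixed in 4% paraformaldehyde, nuclei stained with 3 μg/ml DAPI. Automated fluorescence microscopy scored number, size and intensity of LC3-GFP spots; values expressed relative to DMSO-treated wells, rapamycin positive control. Triplicate wells, mean ± SD; experiments repeated three times.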

H4 [5] = test: Increase in light chain 3-GFP+ autophagosome vesicle area per cell in human H4 cells at 7.3 uM after 24 hrs by high throughput fluorescence microscopy relative to control; method in brief: as §2
H4 [6] = test: Increase in long-lived protein degradation in human H4 cells after 4 hrs relative to control; design: concentration or dose not given beside the values
H4 [7] = test: Increase in long-lived protein degradation in human H4 cells after 1 hr relative to control; design: concentration or dose not given beside the values
H4 [8] = test: Decrease in FYVE-RFP+ vesicle intensity per cell in human H4 cells after 8 hrs relative to control; design: concentration or dose not given beside the values; method in brief: as §1
H4 [9] = test: Induction of light chain 3-GFP level in human H4 cells at 7.3 uM after 24 hrs by high throughput fluorescence microscopy relative to control
Method in brief: (§3)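 H4 cells stably expressing LC3-GFP, kept in DMEM/10% FBS at 37°C, 5% CO2, were seeded in 96-well plates and exposed to compound for 24 h. Cells were then fixed in 4% paraformaldehyde and stained with 3 μg/ml DAPI. Automated fluorescence microscopy scored the number, size and intensity of LC3-GFP spots. Values are percent of DMSO wells, in triplicate, mean ± SD. Rapamycin served as positive control.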

H4 [10] = test: Increase in light chain 3-GFP+ autophagosome vesicle number per cell in human H4 cells at 7.3 uM after 24 hrs by high throughput fluorescence microscopy relative to control; method in brief: as §3
H4 [11] = test: Increase in long-lived protein degradation in human H4 cells after 24 hrs relative to control; design: concentration or dose not given beside the values
H4 [12] = test: Effect on FYVE-RFP+ vesicle intensity per cell in human H4 cells after 2 hrs relative to control; design: concentration or dose not given beside the values; method in brief: as §1
H4 [13] = test: Induction of light chain 3-GFP level in human H4 cells at 6.3 uM after 24 hrs by high throughput fluorescence microscopy relative to control; method in brief: as §3
H4 [14] = test: Effect on FYVE-RFP+ vesicle intensity per cell in human H4 cells after 4 hrs relative to control; design: concentration or dose not given beside the values; method in brief: as §1
H4 [15] = test: Increase in light chain 3-GFP+ autophagosome vesicle area per cell in human H4 cells at 6.3 uM after 24 hrs by high throughput fluorescence microscopy relative to control; method in brief: as §2
H4 [16] = test: Effect on FYVE-RFP+ vesicle intensity per cell in human H4 cells after 8 hrs relative to control; design: concentration or dose not given beside the values; method in brief: as §1
H4 [17] = test: Increase in light chain 3-GFP+ autophagosome vesicle number per cell in human H4 cells at 6.3 uM after 24 hrs by high throughput fluorescence microscopy relative to control; method in brief: as §3
H4 [18] = test: Increase in light chain 3-GFP+ autophagosome vesicle intensity per cell in human H4 cells at 6.3 uM after 24 hrs by high throughput fluorescence microscopy relative to control; method in brief: as §2
H4 [19] = test: Increase in light chain 3-GFP+ autophagosome vesicle area per cell in human H4 cells at 6.5 uM after 24 hrs by high throughput fluorescence microscopy relative to control; method in brief: as §2
H4 [20] = test: Induction of light chain 3-GFP level in human H4 cells at 6.5 uM after 24 hrs by high throughput fluorescence microscopy relative to control; method in brief: as §3
H4 [21] = test: Increase in light chain 3-GFP+ autophagosome vesicle intensity per cell in human H4 cells at 6.5 uM after 24 hrs by high throughput fluorescence microscopy relative to control; method in brief: as §2
H4 [22] = test: Increase in light chain 3-GFP+ autophagosome vesicle number per cell in human H4 cells at 6.5 uM after 24 hrs by high throughput fluorescence microscopy relative to control; method in brief: as §3
H4 [23] = test: Induction of light chain 3-GFP level in human H4 cells at 5.4 uM after 24 hrs by high throughput fluorescence microscopy relative to control; method in brief: as §3
H4 [24] = test: Increase in light chain 3-GFP+ autophagosome vesicle number per cell in human H4 cells at 5.4 uM after 24 hrs by high throughput fluorescence microscopy relative to control; method in brief: as §3
H4 [25] = test: Increase in light chain 3-GFP+ autophagosome vesicle intensity per cell in human H4 cells at 5.4 uM after 24 hrs by high throughput fluorescence microscopy relative to control; method in brief: as §2
H4 [26] = test: Increase in light chain 3-GFP+ autophagosome vesicle area per cell in human H4 cells at 5.4 uM after 24 hrs by high throughput fluorescence microscopy relative to control; method in brief: as §2

Compound	Activity (H4 [1]) [%]	Activity (H4 [2]) [%]	Activity (H4 [3]) [%]	Activity (H4 [6]) [%]	Activity (H4 [7]) [%]	Activity (H4 [8]) [%]	Activity (H4 [11]) [%]	Activity (H4 [12]) [%]	Activity (H4 [14]) [%]	Activity (H4 [16]) [%]	other results
CC(C)(c1ccc(OCC2CO2)cc1)c1ccc(OCC2CO2)cc1 (stereo not given)	53.06	44.65	84.65	95.85	96.5	58.53	91.78				Activity (H4 [4]): 182.11%; Activity (H4 [5]): 175.52%; Activity (H4 [9]): 132.48%; Activity (H4 [10]): 156.58%
CCCNC(=O)[C@H]1O[C@@H]1C(=O)N[C@H](C(=O)N1CCC[C@H]1C(=O)OC)[C@@H](C)CC			110.18	81	115.2		89.11	65.94	79.82	86.43	Activity (H4 [13]): 132.2%; Activity (H4 [15]): 239.2%; Activity (H4 [17]): 197.44%; Activity (H4 [18]): 272.48%
COc1ccc2c(c[n+](C)c3c4cc5c(cc4ccc23)OCO5)c1OC.[Cl-] [CHELERYTHRINE CHLORIDE]	22.01	30.83	100.4	108.72	101.43	33.84	106.48				Activity (H4 [19]): 229.91%; Activity (H4 [20]): 110.26%; Activity (H4 [21]): 213.88%; Activity (H4 [22]): 195.46%
CCOC(=O)[C@H]1O[C@@H]1C(=O)N[C@@H](CC(C)C)C(=O)NCCC(C)C [ALOXISTATIN]	53.97	48.31	76.35	79.98	84.82	39.61	91.33				Activity (H4 [4]): 244.88%; Activity (H4 [5]): 195.1%; Activity (H4 [9]): 119.19%; Activity (H4 [10]): 169.98%
N#Cc1cc2c(OCC(O)CN3CCN(C(c4ccccc4)c4ccccc4)CC3)cccc2[nH]1 (stereo not given)			108.53	101.77	90.63		90.03	65.87	59.79	72.4	Activity (H4 [23]): 94.7%; Activity (H4 [24]): 224.74%; Activity (H4 [25]): 329.96%; Activity (H4 [26]): 275.43%
CCCC[C@@H](C=O)NC(=O)[C@H](CC(C)C)NC(=O)[C@H](CC(C)C)NC(C)=O (Ac-Leu-Leu-[Nle]-aldehyde)			104.95	91.35	124.56		95.45	72.86	84.85	88.42	Activity (H4 [19]): 362.79%; Activity (H4 [20]): 96.31%; Activity (H4 [21]): 495.29%; Activity (H4 [22]): 277.88%
C/C1=C/C(=O)O[C@@H]2C[C@@H](CC[C@H](C)/C=C\CC1)O[C@@](O)([C@@H]1CSC(=O)N1)C2 [LATRUNCULIN B]											Activity (H4 [13]): 27.55%; Activity (H4 [15]): 334.83%; Activity (H4 [17]): 263.28%; Activity (H4 [18]): 723.64%
